Data taken from ChEMBL document CHEMBL4513216, “Probing the Open Global Health Chemical Diversity Library for Multistage-Active Starting Points for Next-Generation Antimalarials” (ACS Infect Dis, 2020).

Assay: Toxicity liver stage against HepG2, at 10uM
Type: cell-based
Design: test concentration 10 uM, cell line HepG2-A16-CD81EGFP
Details: human, HepG2-A16-CD81EGFP cells; read-out: INHIBITION
Method in brief: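 Uninfected HepG2-A16-CD81EGFP cells, 3 × 10^3 per well, 1536-well, plated on prespotted compound at 10 μM final, parasite-free screening media added to match infected plates; puromycin 10 μM positive, DMSO 0.5% negative; run in parallel with 48 h PbLuc assay at 37 °C, 5% CO2; viability by CellTiter-Glo luminescence, normalized to controls.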

| SMILES | cytotoxicity at 10 µM [%] |
| --- | --- |
| CN1CCN(C[C@H]2CN3CC[C@H]2C[C@@H]3CNC(=O)c2ccco2)CC1 | -6.35 |
| COc1ccccc1N1CCN(C(=O)COc2c(C)occc2=O)CC1 | -0.426 |
| Cc1ccccc1C(=O)N1CCN(c2ccc(-n3cncn3)nn2)CC1 | 50.8 |
| CC[C@H]1N(Cc2ccco2)CCC[C@]12CCC(=O)N2C | 4.23 |
| CO[C@H]1CN(C(=O)c2ccc3c(c2)OCO3)[C@@H]2COC[C@H]12 | -142 |
| Cc1oncc1C(=O)N1CCC2(CCN(Cc3cccc(F)c3)C2=O)C1 (stereo not drawn) | -142 |
| CCOC(=O)CSc1ccc(-c2nc(CC)no2)cn1 | -17.1 |
| COc1ccc(-c2cc(=O)n3c(n2)CCCCC3)cc1 | -14.1 |
| CCN(CC)C(=O)c1ccn(COc2ccc(F)cc2)n1 | 7.55 |
| CCn1nc(C)c2nc(C(C)C)nc(N3CCC(O)CC3)c21 | 1.3 |
| CN(C(=O)c1ccncc1)c1nnc(C2CCOC2)s1 (stereo not drawn) | 3.57 |
| CCCC(=O)NCCc1nc(N(C)C)ncc1-c1ccncc1 | 2.92 |
| COCCNCc1cc2ccc(C)c(C)c2[nH]c1=O | 5.13 |
| CN(C)CC(=O)N1CCCC1c1ccccn1 (stereo not drawn) | 4.38 |
| CC1(C2CCN(CC(N)=O)CC2)CN(Cc2ccccc2)C(=O)O1 (stereo not drawn) | -23.4 |
| NC(=O)C1CCN(C(=O)CCn2c(C(F)(F)F)cc3cccnc32)CC1 | -23.7 |
| CN(C)CCN(C)C(=O)c1ccccc1-n1cc(CN(C)C)cn1 | -13.7 |
| O=C(c1cccnc1)N1CCC(c2nc(O)cc(-c3ccncc3)n2)C1 (stereo not drawn) | -20.8 |
| O=C(Cn1ccnc1)N1C[C@@H]2CC[C@H](Oc3cccc(F)c3)[C@@H]2C1 | -18 |
| CCn1cc(CN2CCc3nc(-c4ccccn4)nc(O)c3C2)cn1 | -2.25 |
| CNc1ccc(CC2CCCN(C(=O)c3cnco3)C2)nn1 (stereo not drawn) | -8.55 |

| SMILES | cytotoxicity at 10 µM [%] |
| --- | --- |
| Cc1occc1C(=O)NCC(=O)N1CCC(COc2ccccc2)CC1 | 12.2 |
| COCCn1cc(C(=O)NCCS(N)(=O)=O)c2ccccc21 | 7.01 |
| Cc1nc(C)c(C(C)NCc2c(C(C)C)nn(C)c2N(C)C)s1 (stereo not drawn) | -8.53 |
| CC(O)CN1CCN(Cc2coc(-c3ccccc3)n2)CC1 (stereo not drawn) | -5.93 |
| Cc1cc(C(=O)NCCC(=O)N2CCCc3ccccc32)no1 | 2.29 |
| COc1cc(CNC(=O)c2cc(S(C)(=O)=O)ccc2C)ccn1 | -1.65 |
| Cc1noc(CSc2ccc(C(F)(F)F)cn2)n1 | -12.5 |
| CCN(CC)c1nc2sc(C(=O)NC(C)(C)C(=O)OC)cc2s1 | 3.58 |
| Cc1cccc(NC(=O)[C@@H]2CCCN2Cc2nc3ccccc3o2)n1 | -4.61 |
| COCc1ccc(C(=O)N2CCOCC2c2ccc(C)o2)cc1 (stereo not drawn) | -5.48 |
| N#Cc1ncn(CCC(=O)Nc2ccc(F)c(F)c2)n1 | -147 |
| CCCc1nc(C)c(C(=O)Nc2cccc(C)n2)s1 | -40.8 |
| CCCOc1cc(C)ccc1NC(=O)NCCNC(C)=O | -6.58 |
| Cc1ccc(OCCC(=O)NCCCN2CCCC2=O)c(C)c1 | -1.08 |
| Cc1ncncc1C(=O)N1CCCN(Cc2cnn(C(C)C)c2)CC1 | 0.814 |
| CCN(CC(=O)NCc1nc(C2CC2)no1)Cc1ccc(Cl)cc1 | -2.29 |
| Cn1c(C2CC2)nc2c1CCN(CCc1ccccn1)C2 | 4.59 |
| CCc1noc(CC)c1CC(=O)N1CCN(C(=O)C2CCCC2)CC1 | -4.78 |
| CCOC(C)c1nc(Cn2cc(C)cn2)cs1 (stereo not drawn) | 5.52 |
| O=C(O)CN1CCC(c2ccccc2)CC1 | 1.73 |
| CC(C)OCCSCCn1nc2ccccn2c1=O | 3.36 |

| SMILES | cytotoxicity at 10 µM [%] |
| --- | --- |
| CC(C)N(C)C(=O)CSCc1ccc(S(=O)(=O)N(C)C)o1 | 19.1 |
| Cn1ccnc1CNCCNc1ncc(Cl)cc1Cl | 0.321 |
| O=C(c1cccs1)N1CCN(C(=O)c2ncoc2-c2ccco2)CC1 | 3.82 |
| CCCS(=O)(=O)NCCc1ncc(CC)s1 | -1.56 |
| O=C(NCC1CC2(CO1)CN(c1nncs1)C2)C1CCC1 (stereo not drawn) | -103 |
| O=c1[nH]c(-c2ccncc2)ncc1-c1ccnc(NC2CCCCC2)n1 | -9.24 |
| CN1CCN(S(=O)(=O)c2ccc(C(=O)N3CC[C@@H](O)C3)cc2)CC1=O | 2.7 |
| Cc1ccccc1SC1CCN(C(=O)C2CNCC(=O)N2)CC1 (stereo not drawn) | -3.81 |
| COc1cc(OC)cc(C2CC(=O)Nc3c2nc2n3CCCC2)c1 (stereo not drawn) | -3.99 |
| CC(C)(O)CCc1cccc(C(=O)N2CCC[C@H]2CN2CCCC2)c1 | -1.13 |
| O=C(c1ccc(-n2cnnc2)cc1Cl)N1CCCC(O)(CO)CC1 (stereo not drawn) | -3.59 |
| CN(Cc1ccsc1)C(=O)C1CCC(=O)N(Cc2ccccn2)C1 (stereo not drawn) | 0.0228 |
| CNCC(=O)NC1CC(C)(C)Cc2nc(C(C)(C)C)ncc21 (stereo not drawn) | 10.2 |
| O=C(CCN1CCOCC1)NC1CCCN(CC2CCCCC2)C1 (stereo not drawn) | 1.64 |
| Cc1nn(C)c2nc(NC(C)c3nnn[nH]3)sc12 (stereo not drawn) | -0.909 |
| COc1cccc(OC)c1-c1c[nH]c(C)n1 | -1.57 |
| COCc1nc(CNC2CSCCSC2)no1 | 8.33 |
| Cc1nc(NCCSc2cnn[nH]2)c2c(C)noc2n1 | -3.21 |
| O[C@@]1(CNCC2(Cn3cccn3)CC2)CCCN2CCCC[C@@H]21 | 4.13 |
| CCCC(=O)N1CCCC(Cn2cc(-c3ccc(F)cc3)nn2)C1 (stereo not drawn) | 7.88 |
| CN(CC1CCCCO1)S(=O)(=O)c1cccc(C(=O)N2CCOCC2)c1 (stereo not drawn) | -12.4 |

| SMILES | cytotoxicity at 10 µM [%] |
| --- | --- |
| COc1cccc2c(=O)n(Cc3nc(C)cc(O)n3)cnc12 | 9.49 |
| Cc1ccc2nc(C3CCCN3C(=O)c3cc(=O)[nH]c(=O)[nH]3)[nH]c2c1 (stereo not drawn) | 18.7 |
| c1ccc(CCCN2CCCC(Nc3cnc4ccccc4n3)C2)cc1 (stereo not drawn) | 1.34 |
| CCNC(=O)N1CCCC(C(=O)c2cccc(OC(C)C)c2)C1 (stereo not drawn) | 8.62 |
| CCCN(Cc1cccnc1)Cc1ccc(C2CCCCO2)o1 (stereo not drawn) | 1.97 |
| O=C(CCc1cc(O)no1)N1CCCC(COc2ccc(F)cc2)C1 (stereo not drawn) | 2.47 |
| CC(C)c1ncc(CN2C[C@@H](CN3CCC(CO)CC3)[C@@H](CO)C2)cn1 | 20 |
| CCC(=O)N1CC[C@@H](c2ccc3ccccc3c2)[C@H](O)C1 | -11.4 |
| CC(C)c1nnc2n1CCN(C(=O)Cc1csc(C(C)(C)C)n1)C2 | -4.54 |
| COc1ccc(C(=O)N(C)Cc2ncc(C)c(OC)c2C)c(OC)c1 | -4.28 |
| COc1ccccc1C(O)CNC(=O)NCc1cccnc1OC (stereo not drawn) | -4.48 |
| CCN(CC)C1CCN(C(=O)c2cc3cc(C)cc(C)c3nc2C)CC1 | 0.199 |
| COc1ccc(C[C@H]2CNCC[C@H]2OC)cc1 | 1.76 |
| Cc1ccc2c(n1)N(C)CCN(C(=O)NC1CC1)C2 | 1.36 |
| O=C(C1CCC2(CCN(CC3CC3)CC2)O1)N1CCCC1 (stereo not drawn) | 1.58 |
| Cc1cccc(CN2C[C@@H]3CN(C(=O)c4cnoc4C)C[C@@H]3C2=O)n1 | 5.71 |
| CCOC(=O)c1sc2ccsc2c1CN | -1.86 |
| O=C1[C@H]2CN(C3CCOCC3)C[C@H]2CN1Cc1cccc(F)c1 | -117 |
| CC(C)N1CCc2[nH]nc(C(=O)N3CCN(C)CC3)c2C1 | -3.75 |
| NCC1CCC(C(NC(=O)CC2CCCC2)c2ccccn2)CC1 (stereo not drawn) | -14.6 |
